High-throughput results: PubChem, several laboratories
Compounds with a hit are over-represented: about 6.8% of the library has one in this group of screens.
HSF1 activator – increases HSF-1 driven luciferase reporter signal. activation, % at 9 µM. NIH3T3-HGL HSF-1 luciferase reporter, MG132, 8 h; 100% = twice DMSO control signal. 1.7% of 300,000 active;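 active = mean replicate activation of at least 50% with a set share of replicates each reaching 50%; inconclusive = only one of those two conditions met; inactive = mean below 50% and too few replicates reaching it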;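 also: 0% = median of the neutral control wells and 100% = twice that signal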
AI-2 QS modul – modulates the Vibrio harveyi AI-2 quorum sensing system; Vibrio harveyi JMH597 AI-2 luminescence/OD600 ratio, 9 h; active compounds read low; strain lacks LuxN and CqsS sensors; 0 = neutral-control median; 0.4% of 300,000 active; activity change, % at 7.5 µM; in the data active = activity change below about -75%, passing the limit was not always enough; inconclusive = no clear call, values can overlap the other calls;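 also: luminescence divided by OD600 gain over 9 h not by final OD600 alone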
ALR H2O2 inh – blocks human ALR sulfhydryl oxidase activity. P55789. purified ALR, DTT oxidation, H2O2 HRP-luminol luminescence. inhibition, % (no concentration beside the values). 3.8% of 290,000 active. AID 485317;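 active = mean replicate inhibition above about 79%, with every replicate also reaching it, limit read from the data; inconclusive = only one of the two criteria met; inactive = mean below limit and not every replicate reaching it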
Target sequence (P55789 whole entry, looked up): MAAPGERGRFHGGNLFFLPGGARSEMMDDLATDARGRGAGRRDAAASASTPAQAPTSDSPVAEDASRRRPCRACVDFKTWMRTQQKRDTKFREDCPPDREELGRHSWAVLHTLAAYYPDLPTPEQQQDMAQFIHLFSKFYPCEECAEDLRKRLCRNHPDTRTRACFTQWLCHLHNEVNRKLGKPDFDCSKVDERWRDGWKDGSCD
PHOSPHO1 block – blocks human PHOSPHO1 phosphatase activity | recombinant PHOSPHO1, absorbance phosphatase assay | inhibition, % at 13.3 µM | 1.1% of 290,000 active; in the data active = inhibition above about 60%
Target sequence (Q8TCT1 whole entry, looked up): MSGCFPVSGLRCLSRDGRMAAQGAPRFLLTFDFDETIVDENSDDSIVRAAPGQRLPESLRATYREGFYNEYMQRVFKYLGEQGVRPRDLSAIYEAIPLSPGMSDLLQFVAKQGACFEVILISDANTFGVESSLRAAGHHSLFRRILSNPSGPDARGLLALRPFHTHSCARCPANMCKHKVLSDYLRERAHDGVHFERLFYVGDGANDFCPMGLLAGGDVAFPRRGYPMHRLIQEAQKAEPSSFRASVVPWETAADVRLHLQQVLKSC
HCV core dimer – blocks dimerization of HCV core protein | TR-FRET GST/Flag-core106 dimerization, 1536-well | inhibition, % at 5 µM | 0.33% of 300,000 active;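 active = inhibition above the mean of all tested compounds plus 3 SD, set per screening campaign, cut at about 45% in these data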
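Material: GST/Flag-tagged HCV core106 proteins. Incubation: 4 h, 22.5 °C incubation. Read-out basis: inhibition (%) from 671 over 617 nm ratio. Measured by: TR-FRET, excitation 340 nm, emission 617 and 671 nm.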
HSF1 inhib – HSF1 inhibition; NIH3T3-HGL HSE-luciferase, MG132-induced, luminescence 8 h; active compounds read low; activity change, negative = inhibition, % at 7.5 µM (by protocol); 0.77% of 300,000 active;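 active = more than half of replicate wells show activity change below -50%, luminescence cut by over half; inconclusive = some wells, but at most half, below -50%; inactive = no replicate well below -50%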;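 also: luciferase reports HSF-1 transcriptional activity via heat shock element; 0% = median of DMSO wells and -100% = zero luminescence signal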
Active calls of the source: *; ? = inconclusive; / = no result shown.

SMILES | HSF1 activator | AI-2 QS modul | ALR H2O2 inh | PHOSPHO1 block | HCV core dimer | HSF1 inhib
CCCCN1/C(=C/c2ccc3ccccc3[n+]2CC)Sc2ccccc21 | 56.9* | 27.5 | / | -68.3 | / | 11.4
C=CCN=C1NN=C(c2cc(C)n(CCOC)c2C)CS1 | -12.3 | 11.3 | -1.2 | -4.0 | 6.1 | -8.8
O=C1c2cc([N+](=O)[O-])cc3cc([N+](=O)[O-])cc(c23)C(=O)N1c1ccccn1 | 123.9* | 25.6 | -11.6 | 1.4 | -21.5 | 92.3
O=C(O)c1ccc2nc(-c3ccco3)c(-c3ccco3)nc2c1 | 15.7 | 20.3 | / | 14.6 | / | -2.3
Cn1c(=O)c2c(nc(Sc3ncnn3CC(=O)N3CCOCC3)n2C)n(C)c1=O | -90.6 | 22.0 | -1.1 | 17.7 | -0.7 | -88.5*
Nc1c(C(=O)c2ccc(Br)cc2)oc2ccccc12 | 4.7 | 11.0 | -3.5 | 7.2 | -4.3 | -1.4
OCCNc1cc(-n2nc(-c3ccccc3)cc2-c2ccccc2)ncn1 | 17.6 | -4.4 | 96.5* | -0.4 | -5.2 | 1.5
CC(C)OP(=O)(c1ccc(N(C)C)cc1)C(O)c1ccc(C(C)C)cc1 (configuration not stated) | -0.5 | 17.8 | -6.5 | / | 0.3 | -0.2
O=C1COc2ccc(S(=O)(=O)N3CCC(C(=O)NCc4ccc(F)cc4)CC3)cc2N1 | 0.1 | -4.8 | -7.3 | 52.9 | -16.1 | -6.2
Cc1ccc(-n2cnc(=O)c3cccnc32)cc1 | 3.0 | 14.7 | -19.7 | -7.5 | 3.9 | -0.6
COc1cc(C[C@@H]2C(=O)OC[C@H]2Cc2ccc(OC)c(OC)c2)ccc1O | / | / | 50.0 | / | / | /
COCCCN1C2=C(C(=O)CC(C)(C)C2)C(c2ccc(O)c(OC)c2)C2=C1CC(C)(C)CC2=O | 3.0 | 21.4 | 19.8 | 34.8 | 2.7 | 1.9
COc1ccc2c(c1)S/C(=C\C(=O)c1ccncc1)N2C | 48.6 | 11.0 | -1.6 | 69.5* | -6.3 | 27.7
CC(NC(=O)c1ccco1)C(c1cccs1)N1CCN(c2ccccc2)CC1 (configuration not stated) | -12.8 | 31.8 | 98.3* | 2.9 | 15.4 | 3.5
CC(=O)N(/N=C1\Sc2ccccc2C1=O)c1ccc(C)cc1C | -89.0 | 11.0 | -6.4 | 94.5* | -12.8 | -85.5*
CC(=O)Nc1ccc(S(=O)(=O)Nc2nc3ccccc3nc2Nc2cccc(S(N)(=O)=O)c2)cc1 | 7.2 | 11.0 | -2.9 | 3.2 | 2.7 | 0.0
Cc1ccc2occ(/C=N/NC(=O)c3ccccc3Br)c(=O)c2c1 | 5.2 | 2.0 | 43.0 | 46.5 | 3.5 | 5.2
COc1cc(OC)c(CN2CCC(CO)(CCOc3ccccc3)CC2)c(OC)c1 | -2.5 | 10.5 | -4.0 | 64.2* | -5.9 | -13.4
COc1ccc(Cl)cc1NC(=O)CCNC(=O)Cn1ccc2ccccc2c1=O | 6.7 | 22.9 | 2.0 | 35.0 | -1.6 | 8.7
Nn1c(SCC(=O)Nc2ccc(F)cc2)nnc1-c1cccnc1 | 24.4 | 1.6 | -27.7 | 5.7 | -1.2 | 11.7
O=C(CSc1nc2ccc(Cl)cc2[nH]1)Nc1ccc2[nH]c(=O)[nH]c2c1 | -11.0 | -3.7 | 97.9* | / | 5.2 | -2.0
CCc1cn(S(=O)(=O)c2ccccc2OC)nc1N | 9.9 | 3.3 | -2.7 | 0.2 | -2.5 | 5.6
Cc1ccc(-c2csc(Nc3ccccn3)n2)cc1 | 32.7 | 7.8 | / | 40.8 | 7.7 | 11.0
Cc1sc2nc(COC(=O)c3cccc(S(=O)(=O)N(C)c4ccccc4)c3)[nH]c(=O)c2c1C | -13.8 | 28.0 | -3.6 | 7.7 | 31.3 | 1.0
COc1ccc(S(=O)(=O)N(C)CC(=O)NCCN2CCOCC2)cc1C | -15.7 | 4.3 | -2.8 | 30.4 | 8.2 | -11.4
SMILES | HSF1 activator | AI-2 QS modul | ALR H2O2 inh | PHOSPHO1 block | HCV core dimer | HSF1 inhib
CC1CCN(S(=O)(=O)c2ccc(NC(=O)Cc3cccs3)cc2)CC1 | 0.9 | 31.8 | -9.7 | 21.0 | 65.4* | 0.1
Nn1c(SCC(=O)Nc2cccc(C(F)(F)F)c2)nncc1=O | 1.1 | 9.6 | 97.4* | 19.0 | 3.3 | 0.4
CC1CCN(C(=O)CN2C(=O)NC(C)(c3ccc4ccccc4c3)C2=O)CC1 (configuration not stated) | / | / | 25.8 | / | / | /
COc1ccc(CCNC(=O)C(C)Sc2ccccc2)cc1OC (configuration not stated) | -21.9 | -2.6 | -0.6 | 60.5* | -1.7 | -5.1
CCCCN(Cc1cc2cc(OC)ccc2[nH]c1=O)C(=O)c1ccco1 | 76.5* | 18.8 | -16.3 | 18.2 | 10.0 | 36.2
COc1ccc(-c2nsc3c(N4CCN(C(=O)c5ccco5)CC4)ncnc23)cc1 | 20.0 | 23.5 | -0.8 | 39.3 | 24.9 | -0.2
COc1ccc(NC(=O)COC(=O)c2ccc3ccccc3n2)cc1OC | / | / | -2.7 | / | / | /
CN(C)c1ccc(CC2C(=O)Nc3ccccc32)cc1 (configuration not stated) | -11.7 | 31.7 | 98.5* | 24.3 | 0.8 | -6.2
Cn1c(SCc2cccnc2)nc2c(c1=O)SCC2 | 7.2 | 13.0 | 99.0* | 47.1 | 2.6 | 3.5
O=C(NNc1ccc([N+](=O)[O-])cc1[N+](=O)[O-])c1ccco1 | -0.7 | 20.0 | 98.4* | 38.3 | -43.4 | -11.1
CCOC(=O)C1(Cc2cccc(OC)c2)CCCN(C(=O)c2cc(C)[nH]n2)C1 (configuration not stated) | 27.9 | 20.0 | -0.8 | 12.5 | 1.8 | 14.6
Cc1csc(NC(=O)CSc2nnnn2C)n1 | 16.2 | 4.1 | -4.2 | 3.9 | -3.8 | 2.9
COC(=O)c1cc(Br)c(=O)n(CCc2ccc(F)cc2)c1 | 5.0 | 9.1 | -6.6 | 2.5 | 4.5 | 11.4
COc1ccc(-c2csc(N=C(N)N)n2)cc1 | -5.0 | -2.8 | 97.8* | 46.4 | -14.6 | -3.8
S=C(c1ccc(-c2ccc(Cl)c(Cl)c2)o1)N1CCOCC1 | 59.0* | 3.1 | 4.4 | 13.2 | -5.5 | 37.3
